{"source": "ChEMBL document CHEMBL4371044", "about": "“Celastrol Promotes Weight Loss in Diet-Induced Obesity by Inhibiting the Protein Tyrosine Phosphatases PTP1B and TCPTP in the Hypothalamus” (J Med Chem, 2018)", "key": {"[1]": {"tested_on": "Mus musculus", "assay": "Antiobesity activity in high fat diet-induced obese Ptpn1fl/fl/Ptpn2fl/fl null C57BL/6 mouse assessed as reduction in body weight at 100 ug/kg, ip for 10 consecutive days", "assay_type": "functional, organism-based", "in_short": "(§1)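 Male Ptpn1fl/fl, Ptpn2fl/fl or double-floxed mice: chow 8 weeks, then high-fat diet (45% energy from fat) 12 weeks. Bilateral intra-ARC stereotaxic injection of rAAV-CMV-Cre-GFP or rAAV-CMV-GFP, 100 nL/side. After 2 weeks recovery, vehicle or 100 μg/kg ip daily at 6 pm for 10 days; body weight tracked; two-way repeated-measures ANOVA with Tukey test; means ± SEM.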"}, "[2]": {"tested_on": "Mus musculus", "assay": "Antiobesity activity in high fat diet-induced obese Ptpn1fl/fl/Ptpn2fl/fl null C57BL/6 mouse assessed as hypophagia at 100 ug/kg, ip for 10 consecutive days", "assay_type": "functional, organism-based"}, "[3]": {"molecular_target": "T1, Tyrosine-protein phosphatase non-receptor type 2 (Homo sapiens, UniProt P17706)", "T1 sequence (P17706 whole entry)": "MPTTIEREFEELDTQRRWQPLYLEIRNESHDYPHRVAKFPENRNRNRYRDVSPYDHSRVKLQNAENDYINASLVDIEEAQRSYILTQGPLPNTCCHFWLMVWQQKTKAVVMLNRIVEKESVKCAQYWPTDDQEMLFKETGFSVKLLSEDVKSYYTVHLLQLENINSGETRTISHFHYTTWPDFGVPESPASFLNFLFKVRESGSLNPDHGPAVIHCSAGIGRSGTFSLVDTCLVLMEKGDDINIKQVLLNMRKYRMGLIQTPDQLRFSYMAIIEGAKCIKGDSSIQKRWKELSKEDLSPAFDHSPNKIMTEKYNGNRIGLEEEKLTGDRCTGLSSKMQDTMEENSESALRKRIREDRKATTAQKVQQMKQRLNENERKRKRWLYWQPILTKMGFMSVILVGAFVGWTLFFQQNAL", "assay": "(§2) Inhibition of human N-terminal His6-tagged TCPTP catalytic domain (1 to 336 residues) expressed in Escherichia coli strain Rosetta2 (DE3) using DiFMUP as substrate preincubated for 10 mins followed by substrate addition and measured after 10 mins by fluorescence assay", "in_short": "(§3)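 Tag-cleaved, SEC-purified enzyme at 1 nM, preincubated 10 min with compound at 15 concentrations from 0–500 μM (5% DMSO final) in 25 mM Bis-Tris propane pH 7.5, 50 mM NaCl, 2 mM EDTA. DiFMUP added at each construct's Km (10, 7, 10, 9 μM for PTP1B1−298, PTP1B1−393, TCPTP1−296, TCPTP1−336). Read ex 358/em 455 nm continuously 10 min at 37 °C; triplicate; log(inhibitor)-response fit.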"}, "[4]": {"molecular_target": "T1, Tyrosine-protein phosphatase non-receptor type 2", "assay": "Inhibition of human N-terminal His6-tagged TCPTP catalytic domain (1 to 296 residues) expressed in Escherichia coli strain Rosetta2 (DE3) using DiFMUP as substrate preincubated for 10 mins followed by substrate addition and measured after 10 mins by fluorescence assay", "in_short": "as §3"}, "[5]": {"molecular_target": "T2, Tyrosine-protein phosphatase non-receptor type 1 (Homo sapiens) (UniProt P18031)", "T2 sequence (whole entry)": "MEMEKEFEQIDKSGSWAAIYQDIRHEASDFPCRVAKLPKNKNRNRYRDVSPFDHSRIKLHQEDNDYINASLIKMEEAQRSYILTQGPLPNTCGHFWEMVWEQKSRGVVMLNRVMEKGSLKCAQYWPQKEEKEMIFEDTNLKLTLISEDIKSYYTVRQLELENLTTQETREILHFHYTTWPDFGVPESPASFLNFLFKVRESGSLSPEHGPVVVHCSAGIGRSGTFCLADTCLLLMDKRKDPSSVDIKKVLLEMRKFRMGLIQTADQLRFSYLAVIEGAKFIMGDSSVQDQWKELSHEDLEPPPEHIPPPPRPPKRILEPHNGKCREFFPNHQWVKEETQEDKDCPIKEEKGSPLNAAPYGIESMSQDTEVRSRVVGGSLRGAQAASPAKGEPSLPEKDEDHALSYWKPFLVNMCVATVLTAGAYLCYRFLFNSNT", "assay": "Non competitive inhibition of human N-terminal His6-tagged PTP1B catalytic domain (1 to 393 residues) expressed in Escherichia coli strain Rosetta2 (DE3) using DiFMUP as substrate preincubated for 10 mins followed by substrate addition and measured after 10 mins by Michaelis-Menten plot analysis"}, "[6]": {"molecular_target": "T2, Tyrosine-protein phosphatase non-receptor type 1 (Homo sapiens)", "assay": "Inhibition of human N-terminal His6-tagged PTP1B catalytic domain (1 to 393 residues) expressed in Escherichia coli strain Rosetta2 (DE3) up to 500 uM using pNPP as substrate preincubated for 10 mins followed by substrate addition and measured after 10 mins by fluorescence assay"}, "[7]": {"molecular_target": "T2, Tyrosine-protein phosphatase non-receptor type 1 (Homo sapiens)", "assay": "Inhibition of human N-terminal His6-tagged PTP1B catalytic domain (1 to 298 residues) expressed in Escherichia coli strain Rosetta2 (DE3) up to 500 uM using pNPP as substrate preincubated for 10 mins followed by substrate addition and measured after 10 mins by fluorescence assay"}, "[8]": {"molecular_target": "T2, Tyrosine-protein phosphatase non-receptor type 1 (Homo sapiens)", "assay": "(§4) Inhibition of human N-terminal His6-tagged PTP1B catalytic domain (1 to 393 residues) expressed in Escherichia coli strain Rosetta2 (DE3) using DiFMUP as substrate preincubated for 10 mins followed by substrate addition and measured after 10 mins in presence of 0.05% Tween20 by fluorescence assay", "in_short": "(§5)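 DiFMUP IC50 assay (1 nM enzyme, 10 min preincubation, substrate at Km, 37 °C, ex 358/em 455 nm), repeated as an aggregation check under three altered conditions: 10-fold enzyme (10 nM), 0.05% Tween 20, or 0.1 mg/mL BSA in buffer.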"}, "[9]": {"molecular_target": "Tyrosine-protein phosphatase non-receptor type 6 (Homo sapiens, UniProt P29350)", "sequence (P29350 whole entry, the tested form may be a part)": "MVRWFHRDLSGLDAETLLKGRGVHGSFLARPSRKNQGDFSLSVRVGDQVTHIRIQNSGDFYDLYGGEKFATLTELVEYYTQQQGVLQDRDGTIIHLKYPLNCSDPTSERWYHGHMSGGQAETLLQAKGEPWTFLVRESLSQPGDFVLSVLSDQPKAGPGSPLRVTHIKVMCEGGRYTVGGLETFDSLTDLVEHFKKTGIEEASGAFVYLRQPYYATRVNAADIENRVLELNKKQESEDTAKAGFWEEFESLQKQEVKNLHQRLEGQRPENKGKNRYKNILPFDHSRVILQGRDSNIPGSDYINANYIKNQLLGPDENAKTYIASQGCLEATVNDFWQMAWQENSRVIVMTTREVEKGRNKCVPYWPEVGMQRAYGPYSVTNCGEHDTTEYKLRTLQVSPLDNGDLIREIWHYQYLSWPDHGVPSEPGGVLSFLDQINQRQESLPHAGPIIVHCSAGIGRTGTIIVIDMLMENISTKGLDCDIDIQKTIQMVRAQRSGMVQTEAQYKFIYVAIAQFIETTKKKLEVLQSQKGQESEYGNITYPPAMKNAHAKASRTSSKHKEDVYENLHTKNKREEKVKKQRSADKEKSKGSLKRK", "assay": "Inhibition of human SHP1 (245 to 521 residues) expressed in Escherichia coli strain BL21(DE3) using DiFMUP as substrate preincubated for 10 mins followed by substrate addition and measured after 10 mins by fluorescence assay", "in_short": "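Selectivity panel on enzymes expressed in E. coli BL21(DE3), purified by nickel affinity then size exclusion. DiFMUP fluorescence assay run as for PTP1B/TCPTP, with per-enzyme conditions in a supplementary table; nonlinear regression for IC50; three independent experiments.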"}, "[10]": {"tested_on": "Mus musculus", "assay": "Antiobesity activity in high fat diet-induced obese Ptpn1fl/fl null C57BL/6 mouse treated with rAAV-CMV-Cre-GFP for deletion of PTP1B assessed as reduction in body weight at 100 ug/kg, ip for 10 consecutive days", "assay_type": "functional, organism-based", "in_short": "as §1"}, "[11]": {"tested_on": "Mus musculus", "assay": "Antiobesity activity in high fat diet-induced obese Ptpn1fl/fl null C57BL/6 mouse treated with rAAV-CMV-Cre-GFP for deletion of TCPTP assessed as reduction in body weight at 100 ug/kg, ip for 10 consecutive days", "assay_type": "functional, organism-based", "in_short": "as §1"}, "[12]": {"molecular_target": "T2, Tyrosine-protein phosphatase non-receptor type 1 (Homo sapiens)", "assay": "as §4, with “10 fold higher enzyme concentration” for “0.05% Tween20”", "in_short": "as §5"}, "[13]": {"molecular_target": "T3, Tyrosine-protein phosphatase non-receptor type 2 (Homo sapiens) (UniProt P17706)", "T3 sequence (whole entry)": "T1 sequence (P17706 whole entry)", "assay": "as §2, with “10 mins in presence of 10 fold higher enzyme concentration by fluorescence” for “10 mins by fluorescence”", "in_short": "as §5"}}, "note": "The source made the active and inactive calls. The rule behind the calls is not given here.", "data": [{"molecule": "CC1=C(O)C(=O)C=C2C1=CC=C1[C@@]2(C)CC[C@@]2(C)[C@@H]3C[C@](C)(C(=O)O)CC[C@]3(C)CC[C@]12C", "note": "[CELASTROL]", "values": [{"measurement": "Activity", "setting": "[1]", "result": "Active"}, {"measurement": "Activity", "setting": "[2]", "result": "Active"}, {"measurement": "IC50", "setting": "[3]", "result": 18.8, "unit": "µM"}, {"measurement": "IC50", "setting": "[4]", "result": 23, "unit": "µM"}, {"measurement": "inhibition", "setting": "[5]", "result": "Active"}, {"measurement": "inhibition", "setting": "[6]", "result": "Active"}, {"measurement": "inhibition", "setting": "[7]", "result": "Active"}, {"measurement": "inhibition", "setting": "[8]", "result": "Active"}, {"measurement": "IC50", "setting": "[9]", "result": 3.1, "unit": "µM"}, {"measurement": "Activity", "setting": "[10]", "result": "inactive"}, {"measurement": "Activity", "setting": "[11]", "result": "inactive"}, {"measurement": "inhibition", "setting": "[12]", "result": "Active"}, {"measurement": "inhibition", "setting": "[13]", "result": "Active"}]}]}
